Screening data from PubChem BioAssay.
Only a selection was taken, and hits are over-represented in it overall.
INS-1E ATP HTS: INS-1E beta cell protection from cytokine death; INS-1E cytokine-induced death, ATP luminescence, 48 h; normalised: neutral wells 0, positive control 100; protection from cytokine-induced ATP loss, % at 10 µM; hit rate 0.1% among 20,000;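 active means mean replicate protection from cytokine-induced ATP loss at least 50% and at least 75% of replicates each reaching 50%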
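Test system: INS-1E rat cells | Quantity: 8000 cells per well | Medium: Phenol-red-free RPMI with 5% fetal bovine serum | Reagent: Cytokine cocktail of IFN-γ, TNF-α and IL-1β | Doses: One compound concentration, pin transfer | Timing: 48 h co-treatment, 10 min post-lysis read | Technique: Luminescent ATP assay (CellTiter-Glo)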
A1 apoptosis 2: compounds inhibiting A1, read as caspase activation. MEF A1-2A-BIM cells, caspase-Glo luminescence, 3 h; percent of clofoctol response, DMSO zero. caspase activation, % (concentration not given with the values). 24,000 tested, under 10 active. AID 2465; in the data active means caspase activation above about 5.9%
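Material: A1-2A-BIM-expressing MEF cells. Buffer or medium: RPMI-1640 plus 10% FBS. Incubation: cells settled overnight, compound exposure 3 h at 37 °C, 5% CO2. Signal: Caspase-Glo 3/7 luminescence, 1 h at room temperature.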
T cruzi intra: intracellular Trypanosoma cruzi inhibition | hit rate 4.9% among 22,000 | AID 651903 | intracellular Trypanosoma cruzi in host cells, plate reader | activity score (inhibition), % at 5.01 µM; in the data active means activity score above about 55%;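 further: parasites and compound incubated about four days before reading; 0% = median of neutral control wells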
* = called active by the depositor.

How did C[C@@H]1CN([C@H](C)CO)C(=O)c2cccc(NC(=O)Nc3ccc(C(F)(F)F)cc3)c2O[C@@H]1CN(C)Cc1ccc(-c2ccccc2)cc1 do in these assays?
INS-1E ATP HTS: -59; A1 apoptosis 2: 0; T cruzi intra: 34

What do the screens show for `C[C@@H]1CN([C@H](C)CO)C(=O)c2cccc(NC(=O)CCCCCC(=O)Nc3ccccc3N)c2O[C@@H]1CN(C)S(=O)(=O)c1ccc(F)cc1`?
INS-1E ATP HTS: -8; T cruzi intra: 61*

Results for CCOC(=O)[C@@H]1CCCCN1C(=O)C(=O)OC ?
A1 apoptosis 2: 1

Results for O=C(NO)c1ccc(C(=O)N/N=C/c2cc(F)ccc2O)cc1 ?
INS-1E ATP HTS: 9; A1 apoptosis 2: 0; T cruzi intra: -15

How did C[C@@H]1CN([C@@H](C)CO)C(=O)Cc2cc(NC(=O)Nc3cccc4ccccc34)ccc2O[C@H]1CN(C)Cc1ccc(Cl)c(Cl)c1 do in these assays?
A1 apoptosis 2: 1

What do the screens show for `Cc1ccc(S(=O)(=O)Nc2ccc3c(c2)C(=O)N([C@H](C)CO)C[C@H](C)[C@@H](CN(C)Cc2ccc(Cl)c(Cl)c2)O3)cc1`?
INS-1E ATP HTS: -7; T cruzi intra: 9

How did C[C@@H]1CN([C@@H](C)CO)C(=O)Cc2cc(NS(=O)(=O)c3ccccc3)ccc2O[C@@H]1CN(C)Cc1ccc(C(F)(F)F)cc1 do in these assays?
INS-1E ATP HTS: 5; A1 apoptosis 2: 0; T cruzi intra: -7

Results for C[C@H]1CN([C@@H](C)CO)C(=O)c2cccc(NS(=O)(=O)c3ccc(Cl)cc3)c2O[C@@H]1CN(C)Cc1ccc(-c2ccccc2)cc1 ?
INS-1E ATP HTS: -5; A1 apoptosis 2: 1; T cruzi intra: 36

How did C[C@H]1CN([C@@H](C)CO)C(=O)c2cc(NC(=O)Nc3cccc4ccccc34)ccc2O[C@@H]1CN(C)Cc1ccc(Cl)c(Cl)c1 do in these assays?
INS-1E ATP HTS: -35; A1 apoptosis 2: 0; T cruzi intra: 65*

Results for CC1(C)[C@H]2CC=C(/C=N\NC(=O)c3ccccn3)[C@@H]1C2 ?
INS-1E ATP HTS: -6; A1 apoptosis 2: -1; T cruzi intra: -1

How did C[C@H](CO)N1C[C@H](C)[C@H](CN(C)Cc2ccc(C(=O)Nc3ccccc3N)cc2)Oc2c(NC(=O)Nc3ccc(F)cc3)cccc2C1=O do in these assays?
INS-1E ATP HTS: -8; A1 apoptosis 2: -2; T cruzi intra: 51

What do the screens show for `O=C(NO)c1cccc(C(=O)N/N=C/c2ccc(O)c(O)c2O)c1`?
INS-1E ATP HTS: 8; A1 apoptosis 2: -1; T cruzi intra: 61*

What do the screens show for `COC(=O)CCCCCCC(=O)N/N=C/C=C/c1ccccc1`?
INS-1E ATP HTS: -3; T cruzi intra: -14

How did C[C@H]1CN([C@@H](C)CO)C(=O)c2cccc(NC(=O)C3CCCCC3)c2O[C@@H]1CN(C)Cc1ccc(Oc2ccccc2)cc1 do in these assays?
INS-1E ATP HTS: -36; T cruzi intra: 67*

What do the screens show for `C[C@H]1CN([C@@H](C)CO)C(=O)Cc2cc(NC(=O)Nc3ccc4c(c3)OCO4)ccc2O[C@H]1CN(C)Cc1ccc(C(F)(F)F)cc1`?
INS-1E ATP HTS: -32; T cruzi intra: 68*

What do the screens show for `C[C@H](CO)N1C[C@H](C)[C@@H](CN(C)S(=O)(=O)c2ccc(F)cc2)Oc2c(NC(=O)Nc3ccc(C(F)(F)F)cc3)cccc2C1=O`?
INS-1E ATP HTS: -33; A1 apoptosis 2: 2; T cruzi intra: 57*

How did O=C(O)CCCCCC(=O)N/N=C/C1CCCCC1 do in these assays?
INS-1E ATP HTS: 1; A1 apoptosis 2: 1; T cruzi intra: -15

Results for C[C@H]1CN([C@@H](C)CO)C(=O)c2cccc(NC(=O)Nc3ccccc3)c2O[C@@H]1CN(C)Cc1ccc(Cl)c(Cl)c1 ?
INS-1E ATP HTS: -13; A1 apoptosis 2: -1; T cruzi intra: 9

How did O=C(N/N=C/c1ccc(C(F)(F)F)cc1)c1ccccn1 do in these assays?
INS-1E ATP HTS: 1; A1 apoptosis 2: -11; T cruzi intra: -11

What do the screens show for `COc1ccc(S(=O)(=O)Nc2ccc3c(c2)C(=O)N([C@H](C)CO)C[C@@H](C)[C@H](CN(C)Cc2ccc(C(F)(F)F)cc2)O3)cc1`?
A1 apoptosis 2: 0; T cruzi intra: 5

Results for C[C@H](CO)N1C[C@H](C)[C@H](CN(C)Cc2ccccc2)OCCCC[C@H](C)Oc2ccc(NS(=O)(=O)c3ccccc3)cc2C1=O ?
A1 apoptosis 2: 0

Results for C[C@@H]1CN([C@H](C)CO)C(=O)c2cccc(NC(=O)c3ccc(-c4nccs4)cc3)c2O[C@H]1CN(C)C(=O)Nc1ccc(C(F)(F)F)cc1 ?
INS-1E ATP HTS: -4; T cruzi intra: 77*

What do the screens show for `C[C@H]1CN([C@@H](C)CO)C(=O)c2cccc(NS(=O)(=O)c3ccccc3)c2O[C@@H]1CN(C)Cc1ccc(Oc2ccccc2)cc1`?
INS-1E ATP HTS: -4; A1 apoptosis 2: -1; T cruzi intra: 13

Results for C[C@H](CO)N1C[C@H](C)[C@H](CN(C)Cc2ccc3c(c2)OCO3)Oc2ccc(NC(=O)Nc3ccc(C(F)(F)F)cc3)cc2CC1=O ?
INS-1E ATP HTS: -35; A1 apoptosis 2: 0; T cruzi intra: 74*

What do the screens show for `CC(C)NC(=O)Nc1ccc2c(c1)CC(=O)N([C@@H](C)CO)C[C@@H](C)[C@@H](CN(C)Cc1ccc(-c3ccccc3)cc1)O2`?
INS-1E ATP HTS: -24; A1 apoptosis 2: 0; T cruzi intra: 32

Results for Cc1ccc(/C=N/NC(=O)CCCCCCC(=O)Nc2ccccc2O)o1 ?
INS-1E ATP HTS: 9; A1 apoptosis 2: 1; T cruzi intra: -4

Results for C[C@H]1CN([C@@H](C)CO)C(=O)c2cc(NC(=O)Nc3ccc(C(F)(F)F)cc3)ccc2O[C@H]1CN(C)Cc1ccc2c(c1)OCO2 ?
T cruzi intra: 34*

How did C[C@@H]1CCCCO[C@@H](CN(C)Cc2ccc(C(F)(F)F)cc2)[C@@H](C)CN([C@@H](C)CO)C(=O)c2cc(NC(=O)Nc3ccc4c(c3)OCO4)ccc2O1 do in these assays?
A1 apoptosis 2: -1

What do the screens show for `Cc1ccccc1/C=N/NC(=O)CCCCCC(=O)O`?
INS-1E ATP HTS: 7; A1 apoptosis 2: -1; T cruzi intra: -17

Results for C[C@H](CO)N1C[C@H](C)[C@@H](CN(C)C(=O)Nc2ccc(C(F)(F)F)cc2)Oc2c(NC(=O)c3ccncc3)cccc2C1=O ?
INS-1E ATP HTS: 11; A1 apoptosis 2: 0; T cruzi intra: 15

Results for O=C(CCCCCCC(=O)Nc1ccccc1O)N/N=C/c1cccc(Oc2ccccc2)c1 ?
INS-1E ATP HTS: 11; T cruzi intra: 13

How did Cc1ccc(S(=O)(=O)N(C)C[C@H]2Oc3ccc(NS(=O)(=O)c4ccc(Cl)cc4)cc3CC(=O)N([C@@H](C)CO)C[C@H]2C)cc1 do in these assays?
INS-1E ATP HTS: -18; A1 apoptosis 2: 1; T cruzi intra: inconclusive

What do the screens show for `C[C@H](CO)N1C[C@H](C)[C@H](CN(C)Cc2cccc(C(F)(F)F)c2)Oc2ncc(C#Cc3ccccc3)cc2C1=O`?
A1 apoptosis 2: 1; T cruzi intra: 84*

What do the screens show for `C[C@@H]1CN([C@@H](C)CO)C(=O)Cc2cc(NC(=O)c3ccncc3)ccc2O[C@@H]1CN(C)Cc1ccccc1`?
INS-1E ATP HTS: 1; T cruzi intra: 0
